Test results: article PMC2874077 (Journal of medicinal chemistry, 2010)
“Also recorded” adds a separate entry of the source. Read-outs that look alike come from different tables or passages of the source. Blank lines part the entries; values can stand above or below the compound they belong to.

What was measured:
[1] = test system: airways hyperresponsiveness in OVA/OVA Balb/C mice; settings: cited from earlier work
[2] = biological target: T1, human arginase I (Homo sapiens, UniProt P05089); assay: Fixed-point kinetic assay with [14C-guanidino]-L-arginine; format: biochemical; settings: for mode of inhibition: from Lineweaver-Burk plots
T1 sequence (P05089 1-322): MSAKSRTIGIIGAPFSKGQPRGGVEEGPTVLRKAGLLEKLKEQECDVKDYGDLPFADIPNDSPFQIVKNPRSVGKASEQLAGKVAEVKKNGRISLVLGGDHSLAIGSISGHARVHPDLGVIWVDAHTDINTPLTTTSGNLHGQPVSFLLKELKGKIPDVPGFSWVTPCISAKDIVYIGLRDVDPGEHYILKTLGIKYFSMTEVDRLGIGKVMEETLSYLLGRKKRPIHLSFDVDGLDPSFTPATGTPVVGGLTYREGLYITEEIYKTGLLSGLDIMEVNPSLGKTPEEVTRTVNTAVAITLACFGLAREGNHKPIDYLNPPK
Method in brief: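 Affinity derived from a replot of v0/vi (velocity without/with inhibitor) against inhibitor concentration. Mode of inhibition (competitive or noncompetitive) assigned from Lineweaver-Burk plots at several inhibitor concentrations.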

[3] = test system: airways hyperresponsiveness in OVA/OVA Balb/C mice; format: in vivo, mouse
Method in brief: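 Female Balb/C mice (6–8 weeks) were sensitized i.p. with 25 μg OVA plus 1 mg aluminium hydroxide on days 0 and 7, then given nebulized 6% OVA in PBS, or PBS, 25 min/day on days 14–20. On day 21: ketamine/xylazine anaesthesia, intubation, FlexiVent ventilation.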

[4] = OVA/OVA mice, nebulized 80 μg/g

SMILES: N[C@@H](CSCCB(O)O)C(=O)O [BEC, S-(2-boronoethyl)-L-cysteine]
airways hyperresponsiveness ([1]; murine models of allergic airways inflammation ref 8a): reduces
maximum central airways responsiveness (RN max) to methacholine ([1]; same model, earlier study ref 8a): attenuates

SMILES: Nc1ncc(CCCC(N)C(=O)O)[nH]1 (stereo not shown) [A4P, 2-amino-5-(2-aminoimidazol-4-yl)-pentanoic acid]
inhibitory activity ([2]; enzymological assay): lacks inhibitory activity

SMILES: Nc1ncc(CC[C@H](N)C(=O)O)[nH]1 [AHH, 2-aminohomohistidine]
mode of inhibition [2]: competitive

Continued, in another order:

mode of inhibition [2]: competitive
SMILES: Nc1nccn1CCC[C@H](N)C(=O)O [A1P, 2-(S)-amino-5-(2-aminoimidazol-1-yl)-pentanoic acid]
maximum resistance of the central airways (RN) following methacholine challenge [3, 4]: significantly attenuated; also recorded: notably decreased
total resistance of the respiratory system (R) following methacholine challenge [3, 4]: attenuated significantly
airways hyperresponsiveness ([3]; murine model of allergic airways inflammation): significantly attenuates; also recorded: significantly reduces

mode of inhibition [2]: noncompetitive
SMILES: Nc1ncc(C[C@H](N)C(=O)O)[nH]1 [2AH, L-2-aminohistidine]

mode of inhibition [2]: noncompetitive
SMILES: Nc1ncc[nH]1 [2-Aminoimidazole, reference compound]
